molecular target: Glutamate NMDA receptor; assay: Binding affinity towards NMDA receptor to displace [3H]-L-689,560 from rat cortical membranes

**Q.** For `COC(=O)c1c(O)c2ccc(Cl)cc2[nH]c1=O`, which IC50 is on record?
**A.** The IC50 was 6.4 µM.

**Q.** `O=C(OCCc1ccccc1O)c1c(O)nc2cc(Cl)ccc2c1O` was tested. Which IC50 did it give?
**A.** Its IC50 is 7.12 µM.

**Q.** How did the IC50 turn out when `CCOC(=O)c1c(O)c2ccc([N+](=O)[O-])cc2[nH]c1=O` was run?
**A.** The IC50 was 25.4 µM.

**Q.** With `O=C(OCCCCc1cccc(O)c1)c1c(O)nc2cc(Cl)ccc2c1O` as the compound, how does the IC50 read?
**A.** The IC50 was 2.62 µM.

**Q.** With `O=C1CC(=O)c2ccc(Cl)cc2N1` as the compound, how does the IC50 read?
**A.** Its IC50 is greater than 100 µM.

**Q.** `O=C(SCCc1ccccc1)c1c(O)nc2cc(Cl)ccc2c1O` was tested. Which IC50 did it give?
**A.** Its IC50 is greater than 10 µM.

**Q.** For `O=C(OCC#Cc1cccc(O)c1)c1c(O)c2ccc(Cl)cc2[nH]c1=O`, which IC50 is on record?
**A.** Its IC50 is 0.17 µM.

**Q.** With `CC(=O)c1c(O)nc2cc(Cl)ccc2c1O` as the compound, how does the IC50 read?
**A.** Its IC50 is greater than 100 µM.

**Q.** How did the IC50 turn out when `C#CCOC(=O)c1c(O)nc2cc(Cl)ccc2c1O` was run?
**A.** Its IC50 is 9 µM.

**Q.** `NC(=O)c1c(O)nc2cc(Cl)ccc2c1O` was tested. Which IC50 did it give?
**A.** The IC50 was greater than 100 µM.

**Q.** Which IC50 does the source give for `CCOC(=O)C1C(=O)Nc2cc(Cl)ccc2C1=O` (stereo not drawn) here?
**A.** Its IC50 is 16.7 µM.

**Q.** With `CCOC(=O)c1c(O)nc2cccc(C)c2c1O` as the compound, how does the IC50 read?
**A.** The IC50 was greater than 1000 µM.

**Q.** With `COc1cccc(C#CCOC(=O)c2c(O)nc3cc(Cl)ccc3c2O)c1` as the compound, how does the IC50 read?
**A.** Its IC50 is 0.27 µM.

**Q.** For `O=C(OCCCc1cccc(O)c1)c1c(O)nc2cc(Cl)ccc2c1O`, which IC50 is on record?
**A.** Its IC50 is 2.64 µM.

**Q.** With `O=C(NO)c1c(O)nc2cc(Cl)ccc2c1O` as the compound, how does the IC50 read?
**A.** The IC50 was 6.32 µM.

**Q.** How did the IC50 turn out when `CONC(=O)c1c(O)nc2cc(Cl)ccc2c1O` was run?
**A.** The IC50 was 3.09 µM.

**Q.** Which IC50 does the source give for `CCOC(=O)c1c(O)nc2cc([N+](=O)[O-])c([N+](=O)[O-])cc2c1O` here?
**A.** The IC50 was 10.5 µM.

**Q.** With `C=CCOC(=O)c1c(O)c2ccc(Cl)cc2[nH]c1=O` as the compound, how does the IC50 read?
**A.** The IC50 was 6.42 µM.

**Q.** `CCCOC(=O)c1c(O)nc2cc(Cl)ccc2c1O` was tested. Which IC50 did it give?
**A.** The IC50 was greater than 100 µM.

**Q.** Which IC50 does the source give for `O=C1Nc2cc(Cl)ccc2C(=O)C1C(=O)c1ccccc1` (stereo not drawn) here?
**A.** The IC50 was 3.16 µM.

**Q.** For `O=C(c1cccnc1)c1c(O)nc2cc(Cl)ccc2c1O`, which IC50 is on record?
**A.** Its IC50 is 6.85 µM.

**Q.** How did the IC50 turn out when `O=C(OCc1cccc(O)c1)c1c(O)nc2cc(Cl)ccc2c1O` was run?
**A.** The IC50 was 6.13 µM.

**Q.** How did the IC50 turn out when `O=C(c1c(O)nc2cc(Cl)ccc2c1O)C1CCCCC1` was run?
**A.** The IC50 was greater than 100 µM.

**Q.** For `CCOC(=O)C1Oc2ccc(Cl)cc2NC1=O` (stereo not drawn), which IC50 is on record?
**A.** Its IC50 is greater than 100 µM.

**Q.** With `COC(=O)C1C(=O)Nc2cc(Cl)ccc2S1(=O)=O` (stereo not drawn) as the compound, how does the IC50 read?
**A.** The IC50 was 13.6 µM.

**Q.** `CCOC(=O)c1c(O)nc2cc(C#N)ccc2c1O` was tested. Which IC50 did it give?
**A.** Its IC50 is 26 µM.

**Q.** `O=C(Cc1ccccc1)c1c(O)c2ccc(Cl)cc2[nH]c1=O` was tested. Which IC50 did it give?
**A.** Its IC50 is 0.93 µM.

**Q.** Which IC50 does the source give for `O=C(NOCc1ccccc1)c1c(O)nc2cc(Cl)ccc2c1O` here?
**A.** Its IC50 is greater than 100 µM.

**Q.** How did the IC50 turn out when `CN(Cc1ccccc1)C(=O)c1c(O)nc2cc(Cl)ccc2c1O` was run?
**A.** The IC50 was greater than 100 µM.

**Q.** With `O=C(OCCc1cccc(O)c1)c1c(O)nc2cc(Cl)ccc2c1O` as the compound, how does the IC50 read?
**A.** The IC50 was 1.82 µM.

**Q.** `O=C(c1ccco1)c1c(O)nc2cc(Cl)ccc2c1O` was tested. Which IC50 did it give?
**A.** Its IC50 is 2.39 µM.

**Q.** For `O=C(Cc1cccs1)c1c(O)nc2cc(Cl)ccc2c1O`, which IC50 is on record?
**A.** Its IC50 is 1.07 µM.

**Q.** With `O=C(NCCc1ccc(O)cc1)c1c(O)nc2cc(Cl)ccc2c1O` as the compound, how does the IC50 read?
**A.** Its IC50 is greater than 100 µM.

**Q.** Which IC50 does the source give for `O=C(CCc1ccccc1)c1c(O)nc2cc(Cl)ccc2c1O` here?
**A.** The IC50 was greater than 100 µM.

**Q.** With `O=C(OCCc1c[nH]c2ccccc12)c1c(O)nc2cc(Cl)ccc2c1O` as the compound, how does the IC50 read?
**A.** The IC50 was 0.43 µM.

**Q.** How did the IC50 turn out when `COC(=O)C1C(=O)Nc2cc(Cl)ccc21` (stereo not drawn) was run?
**A.** The IC50 was greater than 100 µM.

**Q.** With `O=C(c1c(O)nc2cc(Cl)ccc2c1O)N(O)CCc1ccccc1` as the compound, how does the IC50 read?
**A.** The IC50 was 9.3 µM.

**Q.** How did the IC50 turn out when `CCOC(=O)c1c(O)nc2cc(C(F)(F)F)ccc2c1O` was run?
**A.** Its IC50 is 12.3 µM.

**Q.** Which IC50 does the source give for `CCOC(=O)c1c(O)nc2ccc(Cl)cc2c1O` here?
**A.** Its IC50 is greater than 100 µM.

**Q.** With `O=C(OCCc1ccccn1)c1c(O)nc2cc(Cl)ccc2c1O` as the compound, how does the IC50 read?
**A.** The IC50 was 27.5 µM.

**Q.** How did the IC50 turn out when `O=C1CS(=O)(=O)c2ccc(Cl)cc2N1` was run?
**A.** Its IC50 is greater than 100 µM.

**Q.** With `O=C(OCCc1cccs1)c1c(O)nc2cc(Cl)ccc2c1O` as the compound, how does the IC50 read?
**A.** Its IC50 is 3 µM.

**Q.** `O=C(c1ccsc1)c1c(O)nc2cc(Cl)ccc2c1O` was tested. Which IC50 did it give?
**A.** Its IC50 is 1.97 µM.

**Q.** With `CON(C)C(=O)c1c(O)nc2cc(Cl)ccc2c1O` as the compound, how does the IC50 read?
**A.** The IC50 was 47.1 µM.

**Q.** With `CCOC(=O)c1c(O)nc2ccccc2c1O` as the compound, how does the IC50 read?
**A.** The IC50 was greater than 100 µM.

**Q.** `CCOC(=O)c1c(O)nc2c(C)cccc2c1O` was tested. Which IC50 did it give?
**A.** The IC50 was greater than 100 µM.

**Q.** With `O=C(OCCc1ccc(O)cc1)c1c(O)nc2cc(Cl)ccc2c1O` as the compound, how does the IC50 read?
**A.** The IC50 was 2.93 µM.

tested on: Mus musculus; assay: Effective dose of compound required to protect audiogenic seizure in DBA/2 mice administered ip; type: functional
How it was run: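 DBA/2 mice received compound intraperitoneally 30 min before audiogenic seizure induction. Protection was reported as an ED50 or as number protected/number tested at a single dose.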

**Q.** `O=C(Cc1ccccc1)c1c(O)c2ccc(Cl)cc2[nH]c1=O` was tested. Which ED50 did it give?
**A.** Its ED50 is 31.6 mg/kg.

**Q.** How did the ED50 turn out when `O=C(c1c(O)nc2cc(Cl)ccc2c1O)C1CC1` was run?
**A.** Its ED50 is 4.1 mg/kg.

species: Rattus norvegicus; assay: Antagonistic activity against NMDA-induced response in rat cortical slice; type: functional
How it was run: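 Rat cortical slices were challenged with NMDA, with and without antagonist. Apparent Kb was calculated from the rightward shift of the NMDA concentration-response curve. Values are means of at least three experiments, with maximum variance (geometric mean) of 15%.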

**Q.** With `CCOC(=O)C1C(=O)Nc2cc(Cl)ccc2C1=O` (stereo not drawn) as the compound, how does the Kb read?
**A.** The Kb was 65.4 µM.

**Q.** Which Kb does the source give for `O=C(Cc1ccccc1)c1c(O)c2ccc(Cl)cc2[nH]c1=O` here?
**A.** The Kb was 3.92 µM.

**Q.** `O=C(c1c(O)nc2cc(Cl)ccc2c1O)C1CC1` was tested. Which Kb did it give?
**A.** The Kb was 3.39 µM.

**Q.** Which Kb does the source give for `COC(=O)C1C(=O)Nc2cc(Cl)ccc21` (stereo not drawn) here?
**A.** Its Kb is 441 µM.

From ChEMBL document CHEMBL1126880, “3-Acyl-4-hydroxyquinolin-2(1H)-ones. Systemically active anticonvulsants acting by antagonism at the glycine site of the N-methyl-D-aspartate receptor complex” (J Med Chem, 1993)
